Each structure is given as a SMILES string.

Experiment [1] is described as follows: Antiinflammatory activity in human CCD-39SK cells assessed as inhibition of IL-1beta-induced IL-6 production incubated for 60 mins prior to IL-1beta induction measured after 24 hrs. Type of experiment: functional, cell-based. The procedure, abridged: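 CCD-39SK fibroblasts (20 000/well) were grown in MEM with 2% charcoal/dextran-treated FBS. Cells were pretreated with compound for 60 min, then stimulated with rhIL-1β (1 ng/mL final) for 24 h at 37 °C. IL-6 in clarified supernatant was measured. […] Ten-point half-log dilutions were used, each in triplicate.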

In the next experiment the target is T1, Androgen receptor (Homo sapiens, UniProt P10275).
T1 sequence (P10275 whole entry): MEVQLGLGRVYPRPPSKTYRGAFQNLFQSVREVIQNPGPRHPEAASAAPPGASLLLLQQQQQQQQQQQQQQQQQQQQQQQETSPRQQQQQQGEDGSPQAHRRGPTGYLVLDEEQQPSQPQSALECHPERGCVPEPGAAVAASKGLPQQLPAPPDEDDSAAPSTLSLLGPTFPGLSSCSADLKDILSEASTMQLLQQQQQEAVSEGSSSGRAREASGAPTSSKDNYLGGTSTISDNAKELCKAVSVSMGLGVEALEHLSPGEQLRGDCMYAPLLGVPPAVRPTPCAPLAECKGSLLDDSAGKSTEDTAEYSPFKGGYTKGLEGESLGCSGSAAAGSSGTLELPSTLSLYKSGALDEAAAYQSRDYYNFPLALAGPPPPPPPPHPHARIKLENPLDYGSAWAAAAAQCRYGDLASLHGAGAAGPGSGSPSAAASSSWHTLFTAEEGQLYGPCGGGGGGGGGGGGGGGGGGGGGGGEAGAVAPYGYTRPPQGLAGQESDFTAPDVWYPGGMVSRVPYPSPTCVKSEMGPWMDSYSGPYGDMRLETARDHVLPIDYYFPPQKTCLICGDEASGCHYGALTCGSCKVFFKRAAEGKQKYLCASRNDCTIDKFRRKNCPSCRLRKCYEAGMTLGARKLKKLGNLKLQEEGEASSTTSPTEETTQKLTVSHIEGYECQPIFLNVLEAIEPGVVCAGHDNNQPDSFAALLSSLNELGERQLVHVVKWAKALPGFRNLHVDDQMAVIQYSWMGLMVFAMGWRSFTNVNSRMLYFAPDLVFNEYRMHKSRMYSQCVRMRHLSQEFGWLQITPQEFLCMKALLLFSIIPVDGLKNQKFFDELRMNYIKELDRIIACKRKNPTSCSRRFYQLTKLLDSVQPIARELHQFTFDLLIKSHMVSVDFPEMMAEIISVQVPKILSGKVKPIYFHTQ
As to the kind of experiment: Displacement of [3H]-methyltrienolone from human androgen receptor expressed in HEK293 cells. Type of experiment: cell-based. (In a radioligand displacement assay an active substance lowers the binding of a labelled ligand.)

A further experiment has as its target T2, Glucocorticoid receptor (Homo sapiens, UniProt P04150).
T2 sequence (P04150 whole entry): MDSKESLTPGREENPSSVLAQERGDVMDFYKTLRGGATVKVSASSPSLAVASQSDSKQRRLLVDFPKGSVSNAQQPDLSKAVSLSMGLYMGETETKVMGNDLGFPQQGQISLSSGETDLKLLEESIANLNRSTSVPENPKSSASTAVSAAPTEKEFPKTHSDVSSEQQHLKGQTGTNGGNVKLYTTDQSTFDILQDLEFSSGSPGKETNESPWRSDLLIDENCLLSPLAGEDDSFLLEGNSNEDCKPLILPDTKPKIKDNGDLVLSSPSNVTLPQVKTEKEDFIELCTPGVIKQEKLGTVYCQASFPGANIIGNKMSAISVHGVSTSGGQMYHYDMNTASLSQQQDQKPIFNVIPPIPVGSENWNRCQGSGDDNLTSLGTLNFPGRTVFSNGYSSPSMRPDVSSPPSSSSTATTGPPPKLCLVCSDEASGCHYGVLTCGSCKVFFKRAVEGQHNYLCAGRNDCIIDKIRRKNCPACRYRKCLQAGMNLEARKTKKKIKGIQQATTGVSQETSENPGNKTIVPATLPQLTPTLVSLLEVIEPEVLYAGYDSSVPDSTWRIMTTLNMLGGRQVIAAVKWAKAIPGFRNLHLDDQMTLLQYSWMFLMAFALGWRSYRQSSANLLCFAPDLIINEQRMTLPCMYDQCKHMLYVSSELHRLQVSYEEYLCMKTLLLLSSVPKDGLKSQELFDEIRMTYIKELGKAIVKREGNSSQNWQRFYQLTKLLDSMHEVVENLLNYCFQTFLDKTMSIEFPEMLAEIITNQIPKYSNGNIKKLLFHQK
As to the kind of experiment: Displacement of [3H]-dexamethasone from human glucocorticoid receptor expressed in HEK293 cells. Type of experiment: cell-based.

Experiment [2] deals with T3, Mineralocorticoid receptor (Homo sapiens, UniProt P08235).
T3 sequence (P08235 whole entry): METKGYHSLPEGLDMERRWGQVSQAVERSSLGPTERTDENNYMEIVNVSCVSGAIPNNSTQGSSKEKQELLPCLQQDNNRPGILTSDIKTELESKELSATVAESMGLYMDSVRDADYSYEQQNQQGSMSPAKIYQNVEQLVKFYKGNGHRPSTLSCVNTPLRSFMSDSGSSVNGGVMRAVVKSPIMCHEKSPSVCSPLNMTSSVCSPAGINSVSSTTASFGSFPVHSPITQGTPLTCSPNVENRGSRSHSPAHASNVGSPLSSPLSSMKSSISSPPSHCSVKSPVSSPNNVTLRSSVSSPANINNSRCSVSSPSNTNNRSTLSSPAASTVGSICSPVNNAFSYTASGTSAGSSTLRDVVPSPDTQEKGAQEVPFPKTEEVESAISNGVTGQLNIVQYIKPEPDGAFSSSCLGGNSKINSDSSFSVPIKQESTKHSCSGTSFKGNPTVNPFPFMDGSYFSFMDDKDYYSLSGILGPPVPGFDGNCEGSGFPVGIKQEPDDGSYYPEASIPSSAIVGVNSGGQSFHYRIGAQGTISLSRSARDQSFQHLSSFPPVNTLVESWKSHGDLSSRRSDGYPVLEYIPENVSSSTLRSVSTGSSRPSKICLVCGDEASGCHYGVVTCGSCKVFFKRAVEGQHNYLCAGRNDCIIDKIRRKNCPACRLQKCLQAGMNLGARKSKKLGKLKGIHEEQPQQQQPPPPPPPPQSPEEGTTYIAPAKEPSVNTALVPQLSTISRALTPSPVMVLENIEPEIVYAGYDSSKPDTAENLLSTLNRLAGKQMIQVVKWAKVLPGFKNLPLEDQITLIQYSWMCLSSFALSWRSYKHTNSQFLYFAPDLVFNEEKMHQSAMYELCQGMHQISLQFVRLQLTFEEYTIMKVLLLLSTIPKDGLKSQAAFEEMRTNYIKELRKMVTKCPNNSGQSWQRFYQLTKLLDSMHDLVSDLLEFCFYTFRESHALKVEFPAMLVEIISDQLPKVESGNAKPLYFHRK
As to the kind of experiment: Displacement of [3H]-aldosterone from human mineralocorticoid receptor expressed in HEK293 cells. Type of experiment: cell-based. A digest of the protocol: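 Competition binding used lysates of HEK293 cells overexpressing the human receptor. The tracer was ³H-aldosterone for MR and ³H-methyltrienolone for PR. Competitor was tested from 0.01 nM to 10 μM. IC50 was converted to Ki by Cheng–Prusoff. Values are means of at least three experiments, each run in triplicate.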

One may read the IC50 as the point on the concentration scale where inhibition reaches its midpoint. For orientation: Ki means a measure of affinity in units of concentration, obtained from inhibition or displacement. Lower therefore signals higher affinity. For the molecule `C/C(=C1/c2ccccc2COc2ccccc21)c1cccc(NS(C)(=O)=O)c1`, the IC50 in experiment [1] came out at 9.32 nM. Moreover, the Ki came to 5.98 nM at Androgen receptor, 0.257 nM at Glucocorticoid receptor and 0.342 nM in experiment [2].

On to `CS(=O)(=O)Nc1cccc(C=C2c3ccccc3CCc3ccccc32)c1`, for which the IC50 in experiment [1] came out at 75.9 nM. The Ki at Androgen receptor was 418 nM; at Glucocorticoid receptor, 0.226 nM; in experiment [2], 2.48 nM.

With `CC/C(=C1/c2ccccc2COc2ccccc21)c1cccc(NS(C)(=O)=O)c1`, the IC50 in experiment [1] stood at 4.8 nM. The inhibition constant (Ki) turned out to be 9.74 nM at Androgen receptor, 0.146 nM at Glucocorticoid receptor and 0.967 nM in experiment [2].

Take `CC/C(=C1\c2ccccc2OCc2cccc(OC)c21)c1cccc(NS(C)(=O)=O)c1`: the IC50 in experiment [1] is 4.38 nM. The figures for the Ki (on Androgen receptor; at Glucocorticoid receptor; in experiment [2]) were 239 nM, 0.268 nM and 6.1 nM, respectively.

Values taken from ChEMBL document CHEMBL3120138, “Glucocorticoid receptor modulators informed by crystallography lead to a new rationale for receptor selectivity, function, and implications for structure-based design” (J Med Chem, 2014).
